Assay results taken from ChEMBL document CHEMBL1177728, “Discovery and optimization of boronic acid based inhibitors of autotaxin” (J Med Chem, 2010).

Legend:
Autotaxin [1] = biological target: T1, Autotaxin (Homo sapiens, UniProt Q13822); test: Inhibition of 6x-histidine-tagged human recombinant ATX expressed in HEK293 cells assessed as lysophosphatidulcholine release; type: cell-based
Summary of the method: (§1)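 LPC (18:1) choline release: ATX (~40 nM) secreted by transfected HEK293 cells into serum-free medium, TALON-purified, in 50 mM Tris-HCl pH 7.4 with 0.01% Triton X-100. Substrate added as 80 μM LPC with 10 mM MgCl2 and CaCl2, 3 h at 37 C.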

Autotaxin [2] = biological target: T1, Autotaxin; test: Inhibition of 6x-histidine-tagged human recombinant ATX expressed in HEK293 cells assessed as lysophosphatidulcholine release at 5 uM; type: cell-based
Summary of the method: as §1, with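 “C. Choline read at 405 nm by choline oxidase/HRP/ABTS with compound-absorbance correction. IC50 over 10 concentrations (0.01–30 μM); inhibition at 5 μM final.” for “C.”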

Autotaxin [3] = biological target: T1, Autotaxin; test: Inhibition of 6x-histidine-tagged human recombinant ATX expressed in HEK293 cells using bisP-nitrophenyl phosphate as a substrate; type: cell-based
Autotaxin [4] = biological target: T1, Autotaxin; test: Inhibition of 6x-histidine-tagged human recombinant ATX expressed in HEK293 cells assessed as residual activity using bisP-nitrophenyl phosphate as a substrate; values are per cent of control

inhibition (Autotaxin [2])	SMILES	further results
11%	COc1cc(/C=C2\SC(=O)N(Cc3ccc(C)cc3)C2=O)ccc1OCc1ccc(C(=O)O)cc1	
13%	COc1cc(/C=C2\SC(=O)N(Cc3ccc(F)cc3C(F)(F)F)C2=O)ccc1OCc1ccc(C(=O)O)cc1	
31%	COC(=O)c1ccc(CN2C(=O)S/C(=C\c3ccc(OCc4ccc(C(=O)O)cc4)c(OC)c3)C2=O)cc1	
10%	COc1cc(/C=C2\SC(=O)N(Cc3ccccn3)C2=O)ccc1OCc1ccc(C(=O)O)cc1	
46%	COc1cc(/C=C2\SC(=O)N(Cc3cccc(C(F)(F)F)c3)C2=O)ccc1OCc1ccc(C(=O)O)cc1	
57%	COc1cc(/C=C2\SC(=O)N(Cc3ccccc3Cl)C2=O)ccc1OCc1ccc(C(=O)O)cc1	
17%	COc1cc(/C=C2\SC(=O)N(Cc3ccccc3C#N)C2=O)ccc1OCc1ccc(C(=O)O)cc1	
21%	COc1cc(/C=C2\SC(=O)N(Cc3ccc(C#N)cc3)C2=O)ccc1OCc1ccc(C(=O)O)cc1	
20%	COc1cccc(CN2C(=O)S/C(=C\c3ccc(OCc4ccc(C(=O)O)cc4)c(OC)c3)C2=O)c1	
38%	COc1cc(/C=C2\SC(=O)N(Cc3ccccc3[N+](=O)[O-])C2=O)ccc1OCc1ccc(C(=O)O)cc1	
72%	COc1cc(/C=C2\SC(=O)N(Cc3ccccc3Br)C2=O)ccc1OCc1ccc(C(=O)O)cc1	
23%	COc1cc(/C=C2\SC(=O)N(CC(=O)c3ccc(Br)cc3)C2=O)ccc1OCc1ccc(C(=O)O)cc1	
23%	COc1cc(/C=C2\SC(=O)N(Cc3ccc(Br)cc3)C2=O)ccc1OCc1ccc(C(=O)O)cc1	
38%	COc1cc(/C=C2/SC(=O)N(Cc3c(Cl)cccc3Cl)C2=O)ccc1OCc1ccc(C(=O)O)cc1	
28%	COc1cc(/C=C2\SC(=O)N(Cc3ccccc3C(F)(F)F)C2=O)ccc1OCc1ccc(C(=O)O)cc1	
17%	COc1cc(/C=C2\SC(=O)N(Cc3cccnc3)C2=O)ccc1OCc1ccc(C(=O)O)cc1	
13%	COc1cc(/C=C2\SC(=O)N(Cc3ccncc3)C2=O)ccc1OCc1ccc(C(=O)O)cc1	

inhibition (Autotaxin [2])	SMILES	further results
48%	COc1cc(/C=C2\SC(=O)N(Cc3cccc([N+](=O)[O-])c3)C2=O)ccc1OCc1ccc(C(=O)O)cc1	
49%	COc1cc(/C=C2\SC(=O)N(Cc3ccc(C(=O)O)cc3)C2=O)ccc1OCc1ccc(C(=O)O)cc1	
26%	COc1cc(/C=C2\SC(=O)N(Cc3cccc(Br)c3)C2=O)ccc1OCc1ccc(C(=O)O)cc1	
41%	COc1cc(/C=C2\SC(=O)N(Cc3ccccc3F)C2=O)ccc1OCc1ccc(C(=O)O)cc1	
42%	COc1cc(/C=C2\SC(=O)N(Cc3ccc(CC(=O)O)cc3)C2=O)ccc1OCc1ccc(C(=O)O)cc1	
30%	COC(=O)c1cccc(CN2C(=O)S/C(=C\c3ccc(OCc4ccc(C(=O)O)cc4)c(OC)c3)C2=O)c1	
57%	COc1cc(/C=C2\SC(=O)N(Cc3ccc(Cl)cc3)C2=O)ccc1OCc1ccc(C(=O)O)cc1	
13%	COc1cc(/C=C2\SC(=O)N(Cc3cccc4ccccc34)C2=O)ccc1OCc1ccc(C(=O)O)cc1	
11%	COc1ccc(CN2C(=O)S/C(=C\c3ccc(OCc4ccc(C(=O)O)cc4)c(OC)c3)C2=O)cc1	
12%	COc1cc(/C=C2\SC(=O)N(Cc3ccc(OC(F)(F)F)cc3)C2=O)ccc1OCc1ccc(C(=O)O)cc1	
64%	COc1cc(/C=C2\SC(=O)N(Cc3cccc(F)c3)C2=O)ccc1OCc1ccc(C(=O)O)cc1	
19%	C=CCN1C(=O)S/C(=C\c2ccc(OCc3ccc(C(=O)O)cc3)c(OC)c2)C1=O	
44%	COc1cc(/C=C2\SC(=O)N(Cc3cccc(C#N)c3)C2=O)ccc1OCc1ccc(C(=O)O)cc1	
29%	COc1cc(/C=C2\SC(=O)N(Cc3cccc(Cl)c3)C2=O)ccc1OCc1ccc(C(=O)O)cc1	
32%	COc1cc(/C=C2\SC(=O)N(Cc3ccc(C(F)(F)F)cc3)C2=O)ccc1OCc1ccc(C(=O)O)cc1	
51%	COc1cc(/C=C2\SC(=O)N(Cc3ccc(F)cc3Br)C2=O)ccc1OCc1ccc(C(=O)O)cc1	

The remaining lines, values behind:

SMILES	inhibition (Autotaxin [2])	further results
O=C1S/C(=C\c2cccc(OCc3ccccc3B(O)O)c2)C(=O)N1Cc1ccc(F)cc1	11%	IC50 (Autotaxin [1]): > 5 µM
COc1cc(/C=C2\SC(=O)N(Cc3ccc(C(C)(C)C)cc3)C2=O)ccc1OCc1ccccc1		IC50 (Autotaxin [3]; hek293): Not Active
COc1cc(/C=C2\SC(=O)N(C(C)c3ccccc3)C2=O)ccc1OCc1ccc(C(=O)O)cc1 (configuration not stated)	5%	
CCCCCN1C(=O)S/C(=C\c2ccc(OCc3ccc(C(=O)O)cc3)c(OC)c2)C1=O	15%	
COc1cc(/C=C2\SC(=O)N(Cc3ccc(F)cc3)C2=O)ccc1OCc1ccccc1		residual activity (Autotaxin [4]): 12%; IC50 (Autotaxin [3]; read-out: IC50): 5.87 µM
COc1cc(/C=C2\SC(=O)N(Cc3ccc(C(=O)O)cc3[N+](=O)[O-])C2=O)ccc1OCc1ccc(C(=O)O)cc1	31%	
COc1cc(/C=C2\SC(=O)N(CC(=O)c3ccc(Cl)cc3)C2=O)ccc1OCc1ccc(C(=O)O)cc1	35%	
O=C1S/C(=C\c2ccc(OCc3ccccc3)cc2)C(=O)N1Cc1ccccc1		residual activity (Autotaxin [4]): 32%; IC50 (Autotaxin [3]; read-out: IC50): 2.69 µM
CC(C)(C)c1ccc(CN2C(=O)S/C(=C\c3ccccc3)C2=O)cc1		IC50 (Autotaxin [3]; hek293): Not Active
CC(C)(C)c1ccc(CN2C(=O)S/C(=C\c3ccc(OCc4ccccc4)cc3)C2=O)cc1		IC50 (Autotaxin [3]; read-out: IC50): > 100 µM
O=C1S/C(=C\c2ccc(OCc3ccccc3B(O)O)cc2)C(=O)N1Cc1ccc(F)cc1	36%	IC50 (Autotaxin [1]): > 5 µM
COC(=O)c1ccc(COc2ccc(/C=C3\SC(=O)N(Cc4ccc(F)cc4)C3=O)cc2OC)cc1		IC50 (Autotaxin [3]; read-out: IC50): > 100 µM
O=C1S/C(=C\c2ccc(OCc3ccc(B(O)O)cc3)cc2)C(=O)N1Cc1ccc(F)cc1	99%	
COc1cc(/C=C2\SC(=O)N(CCN3C(=O)c4ccccc4C3=O)C2=O)ccc1OCc1ccc(C(=O)O)cc1	0%	
O=C1S/C(=C\c2ccccc2)C(=O)N1Cc1ccc([N+](=O)[O-])cc1		IC50 (Autotaxin [3]; hek293): Not Active
COc1cc(/C=C2\SC(=O)N(Cc3ccccc3)C2=O)ccc1OCc1ccccc1		IC50 (Autotaxin [3]; read-out: IC50): 100 µM
COC(=O)c1ccc(COc2ccc(/C=C3\SC(=O)N(Cc4ccc(C(C)(C)C)cc4)C3=O)cc2OC)cc1		IC50 (Autotaxin [3]; read-out: IC50): > 100 µM
O=C1S/C(=C\c2cccc(OCc3cccc(B(O)O)c3)c2)C(=O)N1Cc1ccc(F)cc1	100%	IC50 (Autotaxin [1]): 0.0119 µM
COc1cc(/C=C2\SC(=O)N(CC(=O)c3ccc([N+](=O)[O-])cc3)C2=O)ccc1OCc1ccc(C(=O)O)cc1	17%	
O=C1S/C(=C\c2ccccc2)C(=O)N1Cc1ccc(F)cc1		IC50 (Autotaxin [3]; read-out: IC50): > 100 µM
O=C1S/C(=C\c2ccccc2)C(=O)N1Cc1ccccc1		IC50 (Autotaxin [3]; read-out: IC50): > 100 µM
COc1cc(/C=C2\SC(=O)N(Cc3ccc([N+](=O)[O-])cc3)C2=O)ccc1OCc1ccccc1		IC50 (Autotaxin [3]; read-out: IC50): > 100 µM
COc1cc(/C=C2/SC(=O)N(Cc3c(F)c(F)c(F)c(F)c3F)C2=O)ccc1OCc1ccc(C(=O)O)cc1	10%	
O=C1S/C(=C\c2ccc(OCc3ccccc3)cc2)C(=O)N1Cc1ccc([N+](=O)[O-])cc1		IC50 (Autotaxin [3]; read-out: IC50): > 100 µM
O=C1S/C(=C\c2cccc(OCc3ccc(B(O)O)cc3)c2)C(=O)N1Cc1ccc(F)cc1	100%	IC50 (Autotaxin [1]): 0.0296 µM
O=C1S/C(=C\c2ccc(OCc3cccc(B(O)O)c3)cc2)C(=O)N1Cc1ccc(F)cc1	99%	IC50 (Autotaxin [1]): 0.0283 µM
COc1cc(/C=C2\SC(=O)N(C(c3ccccc3)c3ccccc3)C2=O)ccc1OCc1ccc(C(=O)O)cc1	4%	
